Results pooled from the literature.
Compare with care: the assays were run in different laboratories.
BRD1 bromodomain: Bromodomain-containing protein 1, bromodomain (BRD1, Homo sapiens, UniProt O95696)
ESR1: Estrogen receptor (ESR1, Homo sapiens, UniProt P03372)
Si: Sucrase-isomaltase, intestinal (Si, Rattus norvegicus, UniProt P23739)

Compound | target | assay | system | conditions | measurement | result
Nc1ncnc2occ(-c3ccc(NC(=O)Nc4cc(C(F)(F)F)ccc4F)cc3)c12 | Serine/threonine-protein kinase RIO2 (RIOK2, Homo sapiens, UniProt Q9BVS4) | cell-free assay, inhibitor |  | 20 µM | remaining signal | 8.5%
NS(=O)(=O)c1ccc(Nc2nc(-c3ccc(F)cc3)c3ccccc3n2)cc1 | BRD1 bromodomain | binding, competition with immobilised ligand |  | 1 µM | remaining binding | 2%
O=C(c1ccc(Cl)cc1)N(Cc1ccccc1)C1CCCCC1 | Glucocorticoid receptor (NR3C1, Homo sapiens, UniProt P04150) | cell-free assay |  | 10 µM | inhibition | 28.5%
Cc1cnc(NC2CCOCC2)nc1-n1cnc(C(=O)NC(CN)c2cc(F)cc(Cl)c2)c1 (stereo not drawn) | Abl2 (Mus musculus, UniProt Q4JIM5) | enzyme activity, inhibitor, radiometric |  | 1 µM | remaining activity | 102%
CCCc1c(-c2ccc(O)cc2)nn(-c2ccc(O)cc2)c1-c1ccc(O)cc1 | ESR1 | reporter gene, agonist, luciferase | U2OS |  | Emax | 120%
Cc1ccc(C(=O)Nc2ccc(CN3CCN(C)CC3)c(C(F)(F)F)c2)cc1C#Cc1cnc2cccnn12 | Hormonally up-regulated neu tumor-associated kinase (HUNK, Homo sapiens, UniProt P57058) | enzyme activity, inhibitor |  | 23.5 nM | remaining activity | 94%
Cn1c2c(c3ccc(Cl)c(Cl)c31)C(C#N)C1(CCOCC1)NC2=O (stereo not drawn) | Rhodopsin kinase GRK1 (GRK1, Homo sapiens, UniProt Q15835) | thermal stability, DSF |  | 10 µM | ΔTm | 0.4 °C
C=C(C)[C@@H]1CCC(C)=C[C@H]1c1c(O)cc(CCCCC)cc1O | Polyunsaturated fatty acid lipoxygenase ALOX12 (ALOX12, Homo sapiens, UniProt P18054) | enzyme activity in cells, inhibitor | PMNL | 10 µM | remaining activity | 131%
CCOCc1nc(O)c(-c2nnc(Cc3ccc(Cl)cn3)o2)c(O)c1-c1c(OC)cccc1OC | Apelin receptor (APLNR, Homo sapiens, UniProt P35414) | binding, radioligand |  |  | kon | 5.17e+06 M⁻¹ s⁻¹
O=C1OC[C@H]2OC(=O)c3cc(O)c(O)c(O)c3-c3c(O)c(O)c(O)c4c3C(=O)O[C@H]([C@H]3OC(=O)c5c-4c(O)c(O)c(O)c5[C@H]3O)[C@@H]2OC(=O)c2cc(O)c(O)c(O)c2-c2c1cc(O)c(O)c2O | Si | enzyme activity, inhibitor |  | 200 µg/mL | inhibition | 52.8%
Oc1ccc(-c2nc(-c3ccncc3)c(-c3ccc(F)cc3)[nH]2)cc1 | BRD1 bromodomain | thermal stability, DSF |  | 10 µM | ΔTm | 0.46 °C
O=c1c(O[C@@H]2O[C@H](CO)[C@@H](O)[C@H](O)[C@H]2O)c(-c2ccc(O)c(O)c2)oc2cc(O)cc(O)c12 | Si | enzyme activity, inhibitor |  | 50 µg/mL | inhibition | 30.8%
O=C(O)C(=O)Cc1ccccc1 | D-dopachrome decarboxylase (Homo sapiens, UniProt P30046) | enzyme activity, substrate |  |  | Km | 2400 µM
O=c1c(O[C@@H]2O[C@@H](CO)[C@H](O)[C@H]2O)c(-c2ccc(O)c(O)c2)oc2cc(O)cc(O)c12 | Si | enzyme activity, inhibitor |  | 200 µg/mL | inhibition | 58.3%
O=C(c1ccc(F)cc1)N(Cc1ccccc1)C1CCCCC1 | ESR1 | cell-free assay |  | 10 µM | inhibition | 32%
